Bioassay records: PubChem BioAssay, several laboratories
DDE Tn7 FP inh: inhibitors of Tn7 peptide binding to fibrin DD(E), primary screen, biochemical, fluorescence polarization, human fibrin, Tn7 probe; FP displacement of FITC-Tn7 peptide from fibrin DD(E); 0% = median of compound wells per plate; inhibition, % at 8.3 µM; Fibrinogen beta chain (Homo sapiens), P02675; actives 0.13% (n = 370,000); AID 720508, 2013;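 active = inhibition above the mean of compounds falling within the control limits plus 3 SD of them, cut at about 14% in these data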;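 note: 0% = plate median of compound wells and 100% = 10 µM Aha-Tn7 peptide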
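Test system: human clot-derived fibrin DD(E) complex / Quantity: 2 µM final DD(E) protein / Incubation: 10 min plus 3 h, room temperature / Measured by: fluorescence polarization / Benchmarks: high control of 10 µM Aha-Tn7 peptide / Replicates: singlicate testing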
SKN-1 inh: suppressors of acrylamide-induced Pgst-4::GFP reporter in worms, primary screen, SKN-1 inhibitor project, whole organism, uHTS, GFP/RFP fluorescence ratio, strain VP596; C. elegans VP596 Pgst-4::GFP/RFP ratio, 24 h; AID 624304, 2012; inhibition, % at 21.8 µM; actives 0.49% (n = 360,000);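 active = interference check ratio from 0.5 to 1.5 plus GFP to RFP signal ratio inhibition reaching or exceeding a fixed threshold, cut at about 30% in these data, passing the limit was not always enough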
MT1-MMP act inh: blockers of MT1-MMP proenzyme processing, primary screen, HT1080 RFP-PRO-GFP cells, GFP/RFP fluorescence; GFP/RFP ratio fluorescence, overnight; percent of plate control window, DMSO zero; actives 0.061% (n = 360,000); GFP/RFP ratio change, % at 20 µM; Matrix metalloproteinase-14 (Homo sapiens), P50281; AID 651647, 2012;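 active = GFP/RFP ratio change of at least 30% with cell ATP level not reduced by more than half and red fluorescence within 50% of control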
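Compound: 20 µM single dose, 1% DMSO / System: HT1080 RFP-PRO-GFP cells / Controls: DMSO and RFP-L50D-GFP cell wells / Read-out basis: GFP/RFP fluorescence ratio / Schedule: overnight compound exposure at 37 °C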
DDE Tn6 FP inh: inhibitors of Tn6 peptide binding to fibrin DD(E), primary screen, biochemical, fluorescence polarization, human fibrin, Tn6 probe; inhibition, % at 8.3 µM; actives 0.21% (n = 370,000); AID 720509, 2013; Fibrinogen beta chain (Homo sapiens), P02675; Fibrin DD(E) TRITC-Tn6 fluorescence polarization displacement;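 active = inhibition above a per-campaign cutoff: mean of compounds within control limits plus 3 SD, cut at about 15% in these data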;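 note: 0% = median of all compound wells on the plate and 100% = blocking peptide control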
proKLK7 act: proKLK7 zymogen activators, primary screen, biochemical, fluorescence intensity. Kallikrein-7 (Homo sapiens), P49862. purified proKLK7, EDANS-DABCYL substrate fluorescence; 100% is mature enzyme control, 0% vehicle. activation, % at 7 µM. actives 0.9% (n = 370,000). AID 652039, 2013;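 active = activation above the mean of all tested compounds plus 3 SD, computed per campaign excluding outliers beyond control limits, cut at about 13% in these data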
Target sequence (P49862 whole entry, looked up): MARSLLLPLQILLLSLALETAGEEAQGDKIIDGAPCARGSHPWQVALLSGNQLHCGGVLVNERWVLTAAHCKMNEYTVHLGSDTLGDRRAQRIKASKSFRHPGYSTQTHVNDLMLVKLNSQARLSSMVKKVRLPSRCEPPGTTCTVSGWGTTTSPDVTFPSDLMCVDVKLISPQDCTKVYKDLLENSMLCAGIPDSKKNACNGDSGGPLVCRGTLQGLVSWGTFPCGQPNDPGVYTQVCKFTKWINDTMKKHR
Neddyl block: inhibitors of cullin neddylation, primary screen, biochemical, TR-FRET, uHTS, NAE and Ubc12. calls only at 25 µM. actives 0.58% (n = 360,000). AID 651699, 2012; in the data active = inhibition above about 36%
Neddyl inh conf: blockade of NEDD8 conjugation to cullin – biochemical, TR-FRET, single concentration, confirmation | actives 13% (n = 1,800) | calls only at 25 µM | TR-FRET cullin neddylation biochemical assay | shares compounds with Neddyl block; in the data active = inhibition above about 40%;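 note: neddylation substrate is the cullin 1 ring ligase complex with SKP2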
* = called active by the depositor; i = inactive; . = not tested or not shown; + = active, no number. This is a sample that favours compounds with a hit; in the whole collection about 2.2% have one here.

SMILES | DDE Tn7 FP inh | SKN-1 inh | MT1-MMP act inh | DDE Tn6 FP inh | proKLK7 act | Neddyl block | Neddyl inh conf
Cc1[nH]ncc1-c1nc2ccccc2[nH]1 | -6.0 | 10.0 | -1.9 | -2.0 | -0.4 | i | .
Cc1ccc(C(=O)COC(=O)c2nc3nccc(C)n3n2)c(C)c1 | -0.7 | 8.7 | -4.4 | -0.3 | -0.4 | i | .
Cn1c(=O)c(-c2ccccc2N)nc2ccccc21 | 2.4 | 2.8 | -2.0 | 9.4 | 0.4 | i | .
COc1ccccc1/C=N/NC(=O)c1cc2c(ccc3ccccc32)o1 | 6.8 | 0.8 | -0.9 | -4.1 | -5.7 | + | i
O=C(O)CN1C(=O)C2C3CC(C2C1=O)C1C(c2ccc(F)cc2)c2sc(=O)[nH]c2SC31 (stereo unspecified) | 1.9 | 47.6* | 2.3 | 1.4 | 0.6 | i | .
FC(F)(F)c1cccc(-c2ccn3ncnc3n2)c1 | 5.0 | -3.1 | 6.0 | 3.2 | -0.1 | + | i
COc1c2ccccc2nc2ccccc12 | -5.1 | 9.9 | 5.5 | 3.7 | 6.9 | . | .
N#Cc1nc(-c2ccco2)oc1NCCN1CCOCC1 | 2.0 | 11.3 | 4.0 | 3.9 | 0.7 | + | i
CC(=O)N1c2ccccc2Oc2cc3ccccc3cc21 | -7.4 | 3.7 | 10.8 | -3.1 | -0.4 | i | .
O=C(N=C1N=C2C=CC=CN2Cc2ccccc21)c1ccc(S(=O)(=O)N2CCCC2)cc1 | 2.7 | 1.9 | 1.2 | 9.8 | 0.1 | i | .
O=C(NC1CCN(Cc2ccccc2)CC1)c1ccccc1NS(=O)(=O)c1ccc(F)cc1 | -2.5 | -3.9 | 3.5 | 1.1 | 0.7 | i | .
O=[N+]([O-])c1ccccc1Nc1c2ccccc2nc2ccccc12 | 5.4 | 8.8 | 7.3 | 4.4 | 1.0 | i | .
O=C(O)c1ccc(/C=N/NC(=O)c2cc3c(ccc4ccccc43)o2)cc1 | -11.9 | 14.5 | 1.0 | 0.8 | -0.2 | + | i
Cc1ccc2c3c([nH]c2c1)C(=O)CC(C)(C)S3 | -2.6 | 3.7 | 0.1 | 5.0 | 1.5 | + | i
CC1CC(NC(=O)c2cc3c(=O)n4ccccc4nc3n2C)CC(C)(C)C1 (stereo unspecified) | -1.1 | -20.5 | 5.8 | -9.2 | -83.5 | . | .
CCOC(=O)CNc1c(-c2ccc(OC)cc2)nc2ccc(Cl)cn12 | 0.5 | 2.9 | 1.9 | 1.2 | 6.7 | . | .
C/C(=N/NC(=O)c1ccc(C(C)(C)C)cc1)c1cccnc1 | -3.5 | -0.5 | 4.5 | -1.0 | 0.2 | i | .
COc1ccc(C(=O)Nc2nc(-c3cccs3)cs2)cc1 | -2.0 | 46.5* | -8.3 | -13.8 | 0.7 | i | .
O=C(N/N=C/c1cn(Cc2ccccc2)c2ccccc12)c1cc(O)cc(O)c1 | 0.2 | 19.2 | 4.7 | -4.1 | 0.2 | + | +
COC(=O)C1=C(C)N=C2SC(C#N)=C(N)N2C1c1ccc(OCc2ccccc2)cc1 (stereo unspecified) | 6.3 | 6.1 | -2.7 | 3.6 | 0.3 | + | i
CC(=O)Oc1ccc2nc(/C=C/c3ccccc3)oc(=O)c2c1 | 0.7 | 15.1 | 2.4 | -8.2 | 0.4 | + | i
COc1ccc(N2CCN(C(=O)CCNS(=O)(=O)c3ccc(C)cc3)CC2)cc1 | -3.4 | -4.3 | -0.9 | 2.2 | 0.0 | i | .
CCOC(=O)c1[nH]c2ccc(OC)cc2c1NC(=O)c1ccccc1C(=O)O | 2.2 | -12.5 | 1.6 | 0.1 | -1.2 | + | i
CC1Cc2cc(S(=O)(=O)NCc3ccccc3)ccc2N1C(=O)C1CC1 (stereo unspecified) | -1.2 | 5.7 | -2.5 | -1.6 | -0.6 | i | .
NCCCn1c(C(=O)c2cc(Cl)c(N)c(Cl)c2)c2ccc(C(F)(F)F)cc2[n+]1[O-] | 5.1 | 1.8 | 4.1 | -6.4 | 0.5 | i | .
SMILES | DDE Tn7 FP inh | SKN-1 inh | MT1-MMP act inh | DDE Tn6 FP inh | proKLK7 act | Neddyl block | Neddyl inh conf
Cc1cn(-c2cccnc2)c(C)c1CNC[C@H]1O[C@@H](n2cnc3c(N)ncnc32)[C@H](O)[C@@H]1O | -5.0 | 12.2 | -4.6 | 4.2 | 0.8 | + | i
CSCc1cc(N(C)c2ccccc2)nc(-c2ccccc2)n1 | 3.3 | 32.4 | -0.7 | 0.7 | 0.1 | i | .
CS(=O)(=O)N1CCN=C1SCc1ccc(Br)cc1 | -2.5 | 16.3 | -3.0 | 0.4 | 0.1 | i | .
COc1ccc(CCNC(=O)C2(C)CCC(=O)N2Cc2ccc3c(c2)OCO3)cc1OC (stereo unspecified) | -6.6 | -0.9 | 2.5 | -0.9 | -0.2 | i | .
O=c1cc(/C=C/c2ccccc2)oc2ccccc12 | 0.9 | 43.1* | 2.1 | -4.8 | 1.3 | i | .
COc1ccc(C2c3[nH]c4ccccc4c3CCN2Cc2ccoc2)c(F)c1 (stereo unspecified) | -2.6 | 4.5 | 0.8 | -7.7 | 1.9 | + | i
COC(=O)c1ccc(OS(=O)(=O)c2ccc(NC(C)=O)cc2)cc1 | -10.1 | -3.6 | -2.8 | 7.4 | -0.8 | i | .
CC(=O)Nc1ccc2c(c1)[nH]c(=O)c1ccccc12 | 9.7 | -5.3 | 6.0 | -0.9 | 4.6 | . | .
COc1ccc(/C=N\NC(=O)c2cc3c(ccc4ccccc43)o2)cc1O | -2.4 | 0.0 | -9.3 | -3.1 | -3.2 | + | i
CCOc1ccc(C2NC(=O)c3ccccc3O2)cc1OCC (stereo unspecified) | 1.1 | 11.3 | 4.2 | -4.2 | -1.8 | + | i
O=c1[nH]cnc2sc3c(c12)CCN(Cc1ccccc1)C3 | -2.5 | 13.9 | -15.5 | -2.9 | 12.2 | + | i
Cc1ccc(OCc2cc(C(=O)NCC(C)c3ccccc3)no2)cc1C (stereo unspecified) | -2.5 | 24.4 | -1.7 | 2.3 | -0.6 | i | .
COc1cc(NC(=O)c2cc(-c3ccco3)on2)c(OC)cc1Cl | -2.1 | 8.0 | -4.3 | 5.5 | -0.8 | + | i
CCOc1cc(C2NC(=O)c3ccccc3O2)ccc1OC(C)C (stereo unspecified) | 0.0 | 16.7 | -1.4 | 2.5 | -4.1 | + | i
